PolyA inhibitor – yeast polyadenylation inhibition. S. cerevisiae SKY197-pL101 polyadenylation reporter, beta-gal luminescence; efflux-impaired pdr1/pdr3 knockout yeast; score 100 = 6 SD above DMSO. activity score, % at 12 µM. AID 1875. hit rate 0.02% among 300,000;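 active = lowest replicate activity score at least 50, where 100 means six control SD above control mean; inconclusive = lowest score under 50 but half or more replicates reach 50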;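 also: yeast exposed to compound for 9 h at 30 °C; higher score means more reporter readthrough which indicates perturbed polyadenylation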
CSC inhib – cancer stem cell inhibition. hit rate 1.1% among 300,000. inhibition, % at 7.5 µM. AID 2717. cancer stem cell-like cells viability, luminescence; in the data active = inhibition above about 75%; inconclusive = no clear call, values can overlap the other calls; tested in HMLE shEcad cells
T cruzi inh – T. cruzi replication inhibition; T. cruzi beta-gal in NIH3T3, luminescence, 90 h; inhibition, % (no concentration beside the values); AID 1885; hit rate 1.4% among 300,000;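 active = mean inhibition across valid replicates above about 55%, limit read from the data; inconclusive = mean below that limit but half or more replicates reach it; inactive = mean below it, under half of replicates reach it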;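 also: signal also drops with host cell toxicity which is not excluded here; 0% = plate median of DMSO wells and 100% = zero luminescence signal; higher percent means less beta-gal luminescence so fewer parasites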
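Assay system: NIH/3T3 host cells with β-galactosidase reporter T. cruzi; input: 5,000 host fibroblasts per well; compound: single 50 nL compound addition per well in DMSO; timing: ≥90 h infection period, 3 h prior cell attachment; measured by: GalScreen β-gal luminescence, detergent lysis, 60 min; evaluation: percent inhibition of parasite-derived β-gal signal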
HIF activator – HIF pathway transcriptional activation. U2OS HRE-luciferase reporter, luminescence; normalized: DMSO 0%, desferrioxamine 100%. activation, % at 7.5 µM (by protocol). hit rate 0.32% among 300,000;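 active = mean activation of at least 10% of the iron chelator positive control signal, with at least half of replicates also reaching 10%; inconclusive = mean and replicate majority disagree about reaching 10%; inactive = mean and most replicates under 10%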
Calb FLC – affects C. albicans growth with fluconazole; growth inhibition, % (no concentration beside the values); C. albicans CaCi-2 (fluconazole-resistant clinical isolate) + fluconazole, Alamar Blue growth, 48 h; hit rate 0.57% among 300,000;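 active = growth inhibition above about 58% in most replicates, limit read from the data, passing the limit was not always enough; inconclusive = exactly half the replicates above a set limit; inactive = most replicates below a set limit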;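 also: all wells also contain fluconazole at 8 µg/ml as a sub-toxic cotreatment; 0% = median of DMSO wells and 100% = median of geldanamycin control wells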
Beta cell apopt – blocks beta cell apoptosis; INS-1E cytokine-induced death, ATP luminescence, 48 h; percent of positive-control rescue, neutral wells zero; protection from apoptosis, % (test concentration not listed); hit rate 0.8% among 300,000; AID 435005;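 active = Every replicate reaches about 75%, or at least half do and their mean reaches it too, limit read from the data; inconclusive = At least half of replicates reach the limit but their mean does not; inactive = Under half of replicates reach the limit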;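 also: 0% = cytokine-treated negative control wells and 100% = positive control rescue; higher means more ATP so stronger rescue from cytokine killing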
Numbers without * were called inactive; ? = inconclusive; nt = no result given. The list is not random: actives were taken first. Their share in the collection is about 3.1%.

SMILES	PolyA inhibitor	CSC inhib	T cruzi inh	HIF activator	Calb FLC	Beta cell apopt
O=C(O)COc1ccccc1C(Nc1cccnc1)c1cc(Cl)c2cccnc2c1O (stereo not drawn)	-19.4	nt	-22.8	-0.1	100.4*	nt
CN(C)CCNc1nc2sc3c(c2c(=O)n1-c1ccccc1)CCCCC3	-1.2	75.1*	39.9	0.1	2.6	-9.2
O=C(NCCOc1ccc(Cl)cc1)c1ccc2c(c1)OCCO2	nt	5.1	nt	nt	nt	4.8
CC1Cc2ccccc2N1C(=O)COC(=O)CCc1nc2ccccc2c(=O)[nH]1 (stereo not drawn)	-12.1	-3.0	-8.2	-0.2	8.7	nt
Cc1ccc(C)c(S(=O)(=O)NC(C)CCc2ccccc2)c1 (stereo not drawn)	3.7	2.1	1.5	-1.3	15.8	-6.3
CN1CCC(N(C)S(=O)(=O)c2ccc(C(C)(C)C)cc2)CC1	1.9	24.1	64.6*	-4.0	-2.4	0.3
C[C@H](CO)N1C[C@H](C)[C@@H](CN(C)S(=O)(=O)c2ccc(F)cc2)Oc2ccc(NC(=O)Nc3ccc(C(F)(F)F)cc3)cc2C1=O	nt	87.4*	nt	nt	nt	-0.9
O=S(=O)(c1ccc(Cl)s1)N1CCCc2cccc(O)c21	-31.3	nt	5.6	4.6	68.0*	13.3
Cc1c(C(=O)Nc2nc(-c3ccccn3)cs2)oc2ccccc12	nt	109.3*	nt	nt	nt	84.3*
CCCCCCn1nc(C(=O)Nc2nc3c(s2)CCCC3)c2ccccc2c1=O	5.1	12.4	48.8	10.3*	-1.6	13.1
Cc1ccc(-c2nc(C(=O)NCCCN3CCOCC3)cc3c2[nH]c2ccccc23)cc1	-0.7	-12.3	56.6*	0.5	6.7	nt
CC(C)(C)c1ccc(C2C(C(=O)c3ccco3)=C(O)C(=O)N2CC2CCCO2)cc1 (stereo not drawn)	-8.1	14.2	-2.2	1.8	5.8	-3.9
COc1ccc(-n2c(=O)c3c4c(sc3n3c(=S)[nH]nc23)CCCC4)cc1	-14.4	-8.7	-26.0	0.1	92.8*	8.3
O=C(CSc1nnc(NC(=O)c2ccccc2F)s1)NCc1ccco1	-13.4	16.1	-10.9	1.6	nt	-1.2
C/C(=N\NC(=O)c1cccc(S(=O)(=O)N2CCCC2)c1)c1cccs1	6.1	0.6	-9.9	0.5	6.6	-4.2
O=C(N/N=C/c1ccc([N+](=O)[O-])o1)c1cn(-c2ccccc2)nc1-c1ccc(Cl)cc1	-26.4	26.6	64.4*	-0.1	-3.8	14.1
CCC1C(=O)NCCN1C(=O)c1ccc(OC)c(OC2CCN(C(C)=O)CC2)c1 (stereo not drawn)	2.3	-5.8	-10.9	-0.2	0.7	-5.6
Cc1cc(NCc2ccccn2)n2nc(C)c(-c3ccccc3)c2n1	-46.5	4.6	nt	nt	5.4	41.9
COc1ccc2cc3cc(C(=O)NCCCN4CCOCC4)oc3nc2c1	25.7	12.5	57.6*	0.5	16.1	6.5
O=C(CCl)N1N=C(c2cccs2)CC1c1ccco1 (stereo not drawn)	-22.4	56.4	83.0*	-0.2	2.6	-38.1
CCN1CCc2c(OCC(=O)Nc3cccc(C)c3C)cccc2C1=O	-5.0	-1.4	0.5	0.0	6.2	-1.2
COCC(=O)N1CCC(Oc2ccc(C(=O)N(C)CCCC3CCCC3)cc2)CC1	?	6.3	3.0	-0.6	-0.1	5.9
S=C(NCc1ccccc1)Nc1cccc(Cl)c1	25.4	-3.7	8.8	nt	-1.5	0.5
Oc1ccc(Cl)cc1-c1cc(-c2ccccc2Cl)[nH]n1	-20.5	44.0	8.9	0.6	-7.7	3.8
FC(F)(F)c1ccc(-c2noc(CN3CCCN(C4CCCCC4)CC3)n2)cc1	-9.4	105.9*	36.5	0.1	5.8	-3.7
Cc1ccc2sc(N(CCCN(C)C)C(=O)c3ccc(S(=O)(=O)N4CCOCC4)cc3)nc2c1C	-6.9	-4.4	66.1*	0.6	2.6	-0.3
C[C@H](CO)N1C[C@H](C)[C@@H](CN(C)S(=O)(=O)c2ccccc2)Oc2c(NC(=O)CCC(F)(F)F)cccc2C1=O	nt	-13.2	nt	nt	nt	-1.0
CC1=NOC(=O)/C1=C\c1ccc(-c2cccc(Cl)c2)o1	3.4	63.4	-21.9	0.2	-2.1	-13.0
C=C1/C=C(\C)[C@](C)(O)C[C@H](O)CC(=O)[C@H](O)[C@@H](O)[C@H](C)C[C@H](C)OC(=O)/C(C)=C/CC/C=C/[C@@H]2O[C@H]2C[C@H](C)C1	nt	nt	nt	nt	nt	92.3*
O=C1C(C2=NC(c3ccccn3)C3C(=O)N(c4ccc(OC(F)(F)F)cc4)C(=O)C23)=C(O)c2ccccc21 (stereo not drawn)	-3.2	30.4	-4.2	-0.6	-0.8	80.8*

Screens deposited in PubChem BioAssay by Broad Institute.
